M4 antag: blocks acetylcholine activation of human M4 receptor; AID 624125; 360,000 tested, 0.73% active; P08173; inhibition, % at 3 µM; CHO-hM4 cells, ACh EC80, Fluo-8 calcium fluorescence;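 active = inhibition above its plate's cutoff, the mean inhibition of sample wells plus 3 SD, cut at about 27% in these data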
Target sequence (P08173 whole entry, looked up): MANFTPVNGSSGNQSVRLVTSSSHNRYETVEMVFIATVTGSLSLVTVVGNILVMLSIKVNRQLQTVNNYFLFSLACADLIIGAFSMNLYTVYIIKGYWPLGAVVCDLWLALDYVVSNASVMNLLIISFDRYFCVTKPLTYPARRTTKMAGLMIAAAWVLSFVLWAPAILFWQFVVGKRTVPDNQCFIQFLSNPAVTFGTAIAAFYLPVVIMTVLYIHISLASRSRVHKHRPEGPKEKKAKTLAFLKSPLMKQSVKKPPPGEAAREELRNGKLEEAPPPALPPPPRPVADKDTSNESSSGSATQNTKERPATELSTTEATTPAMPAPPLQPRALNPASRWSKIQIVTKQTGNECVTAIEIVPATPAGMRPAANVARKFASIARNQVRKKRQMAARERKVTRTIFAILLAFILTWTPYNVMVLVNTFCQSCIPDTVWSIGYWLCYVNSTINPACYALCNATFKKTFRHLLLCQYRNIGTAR
CHRM5 PAM: CHRM5 positive allosteric modulation. P08912. CHO-K1 hM5, Fluo-8 calcium, ACh EC20 PAM; 0% = ACh EC20, 100% = ACh EC100. activation, % at 3 µM. 360,000 tested, 0.3% active;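 active = activation above the run cutoff, the mean activation of all test compounds plus 3 SD, cut at about 18% in these data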
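Measured by: Fluo-8 calcium fluorescence; material: human M5 receptor in CHO-K1 cells; schedule: Post-acetylcholine fluorescence recording 140 s; benchmarks: low control EC20 acetylcholine (0%), high control EC100 acetylcholine (100%); read-out: Max/basal fluorescence ratio as % of EC20–EC100 ACh window; compound: single dose, 3 µM nominal final test concentration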
M5 ag: agonists of human muscarinic M5 receptor (CHRM5); activation, % at 3 µM; 360,000 tested, 0.19% active; CHO-K1 hM5 cells, Fluo-8 calcium fluorescence; 0% DMSO wells, 100% maximal acetylcholine response;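 active = activation above the run's mean over test compounds plus 3 SD, cut at about 23% in these data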;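 note: signal is peak over basal fluorescence ratio across the kinetic read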
CHRM4 PAM: positive allosteric modulators of human muscarinic M4 receptor | P08173 | CHO-K1 hM4/Gqi5, Fluo-8 calcium fluorescence, ACh EC20; 0% = ACh EC20, 100% = maximal ACh | activation, % at 3 µM | 360,000 tested, 0.4% active;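 active = activation above its plate's cutoff, the mean activation of sample wells plus 3 SD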
CHRM4 agonist: CHRM4 agonism in calcium assay | AID 624127 | CHO-K1 hM4/Gqi5, Fluo-8 calcium fluorescence; vehicle 0%, full acetylcholine response 100% | P08173 | activation, % at 3 µM | 360,000 tested, 0.14% active;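 active = activation above the run mean over all test wells plus 3 SD, cut at about 32% in these data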;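 note: peak over basal fluorescence ratio per well then scaled between controls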
CHRM5 antagonist: antagonists of human muscarinic M5 receptor (CHRM5) | P08912 | CHO-hM5 cells, Fluo-8 calcium fluorescence, ACh EC80 | inhibition, % at 3 µM | 360,000 tested, 0.59% active;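 active = inhibition above a per-plate cutoff, the mean of that plate's test compounds plus 3 SD, cut at about 27% in these data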
Hits are given with their value; i = inactive. Compounds with a hit are over-represented: about 1.8% of the library has one in this group of screens.

SMILES	M4 antag	CHRM5 PAM	M5 ag	CHRM4 PAM	CHRM4 agonist	CHRM5 antagonist
CCOC(=O)c1ccc(N2C(=O)c3cccc4c(C(=O)O)ccc(c34)C2=O)cc1	i	i	i	i	i	i
CCOC(=O)C1(CC2CCCCO2)CCN(Cc2cc3ccccc3[nH]2)CC1 (centres undefined)	59	i	62	i	125	34
CCOC(=O)N1CCN(c2ccnc3cc(Cl)ccc23)CC1	77.2	i	i	i	i	i
COc1cccc(CNc2nc(NCC3CC3)nc3ccsc23)c1	i	i	i	i	i	30.6
COCCCNC1=C(C#N)C(=O)NC(c2cccs2)S1 (centres undefined)	i	i	i	i	i	i
COc1ccc(C(=O)N2CCC(c3ccccc3)CC2)c(OC)c1OC	i	i	i	i	i	i
COc1ccc(N2C(=O)c3cccc4c(N(C)CCO)ccc(c34)C2=O)cc1	i	i	24.1	i	i	i
COC(=O)c1c(Sc2ccccc2)c2ccccc2n1C	i	i	57.5	i	i	i
CC(=O)C1CCC2C3CCC4=CC(=O)CCC4(C)C3(F)C(O)CC12C (centres undefined)	i	i	i	i	i	i
Cc1ccc(C2NC(=S)NC3=C2C(=O)CCC3)cc1 (centres undefined)	i	i	i	i	i	i
O=c1ccc(-c2n[nH]c(=S)n2-c2ccc(F)c(Cl)c2)n[nH]1	i	i	i	i	i	i
CCC(C)NC(=O)c1cnn2c(C)c3c(nc12)CCCC3 (centres undefined)	i	i	i	38.5	i	i
O=C(Cn1c(=O)cnc2ccccc21)Nc1ccccc1N1CCOCC1	i	28	i	i	i	i
CC(C)n1ncc2c(C(=O)N3CCN(Cc4ccc(Br)s4)CC3)cc(C3CC3)nc21	i	i	i	i	i	i
CN(C)CCOC1(Cc2ccc(F)cc2)CCC(C(C)(C)C)CC1 (centres undefined)	i	18.6	i	i	i	i
O=C(/C=C/c1ccc(Cl)cc1Cl)NCCN1CCOCC1	i	i	i	29.5	i	i
O=C(Nc1nccs1)c1sc2cc(Cl)ccc2c1Cl	i	22.9	i	24.8	i	i
CN(Cc1ccccc1)C(=O)c1ccccc1N(C)S(=O)(=O)c1ccccc1	i	i	i	i	i	i
S=C1NC[C@H](Cc2ccccc2)N1CC1CCN(CCCC2CCCC2)CC1	42.4	i	i	i	i	i
Clc1cccc(Cl)c1/C=N/Nc1c(Cl)cncc1Cl	i	28	i	i	i	i
CCc1ccc(C2C(C#N)=C(N)SC(N)=C2C#N)cc1	i	i	i	i	46	i
COCc1cc(C)nc(SCC[N+](C)(C)CC(=O)c2ccccc2)c1C#N	i	i	i	i	i	i
CC1CCN(S(=O)(=O)N2CCC(C(=O)NCc3ccc(F)cc3Cl)CC2)CC1	i	i	i	i	i	i
O=C(NC1CC1)C1CCN(C2CCN(C(=O)/C=C/c3cccs3)CC2)CC1	i	28	i	i	i	29
CCCc1cc(=O)oc2cc(C)cc(OCC(=O)N3C[C@H]4C[C@@H](C3)c3cccc(=O)n3C4)c12	i	i	i	i	i	i
SMILES	M4 antag	CHRM5 PAM	M5 ag	CHRM4 PAM	CHRM4 agonist	CHRM5 antagonist
CN(C)CCCN1c2ccccc2CCc2ccccc21	70	i	i	i	i	80
Cc1ccc(C(c2sc3nc(C)nn3c2O)N2CCN(CCO)CC2)cc1 (centres undefined)	i	i	i	i	i	i
CCN(CC)CCNC(=O)c1ccc(NC(=O)c2cccc(S(=O)(=O)N3CCc4ccccc43)c2)cc1	61.3	i	i	i	i	83.3
O=C(N/N=C/c1ccccc1)C(=O)N/N=C/c1ccccc1	i	i	i	i	i	i
CCOc1cc(/C=C2\SC(=S)N(Nc3ccccc3)C2=O)ccc1O	i	i	i	i	i	i
CC(C)CN(C(=O)CCNC(=O)c1ccc(Cl)cc1)C1CCS(=O)(=O)C1 (centres undefined)	i	18.3	i	i	i	i
CC(C)Cn1c(=O)oc2ccccc21	i	i	i	19.8	i	i
CN1CCCCC1CCN1c2ccccc2Sc2ccc(S(C)=O)cc21 (centres undefined)	88	i	i	i	i	98
COc1ccc(C2/C(=C(/O)c3ccc4c(c3)CC(C)O4)C(=O)C(=O)N2CCCN2CCOCC2)cc1 (centres undefined)	i	20	i	i	i	i
CC(C)CNCC(=O)N1c2ccccc2Sc2ccccc21	51.7	i	i	i	i	73.8
CCCCCCC1NC(C(=O)O)CS1 (centres undefined)	i	i	i	18	i	i
O=C(c1ccc(-c2cc(Cl)ccc2Cl)o1)N1CCOCC1	i	19	i	i	i	i
CCN(CC)C(=O)c1[nH]cnc1C(=O)Nc1ccc(C)cc1	i	i	i	i	i	i
CCN(CC)CCCN(C(=O)c1cccs1)c1nc(-c2ccc(OC)cc2)cs1	i	i	i	i	i	i
COc1ccccc1C(CNC(=O)c1cccc(S(=O)(=O)N2c3ccccc3CC2C)c1)N(C)C (centres undefined)	i	i	i	i	i	78
Cn1ncc([N+](=O)[O-])c1C(=O)N/N=C/c1ccc(F)cc1	i	i	i	30.6	i	i
O=C(CN(Cc1ccccc1)S(=O)(=O)c1ccc(F)cc1)NCc1ccccn1	i	i	i	i	i	i
CCN(CC(=O)Nc1ccc(NC(C)=O)cc1)C(=O)c1ccc(N(C)S(=O)(=O)c2ccc(C)cc2)cc1	i	i	i	i	i	i
CCNc1nc(NC(C)(C)C)nc(SCC(N)=O)n1	i	i	i	i	i	i
O=C(NC(=S)NNC(=O)c1ccccc1O)c1ccccc1	i	i	i	i	i	i
O=S(=O)(c1ccc(NC(=S)Nc2ccccc2)cc1)N1CCOCC1	i	24.4	i	29.1	i	i
Cc1ccc([N+](=O)[O-])cc1S(=O)(=O)Nc1ccc(C(=O)N2CCN(C(=O)c3ccco3)CC2)cc1	i	i	i	i	i	i
COc1ccc(CCN2CCC(CN3C(=S)NC[C@@H]3CC(C)C)CC2)cc1OC	i	i	i	i	i	i
CNS(=O)(=O)c1cc(NC(=O)CCNC(=O)c2ccco2)ccc1C	i	i	i	i	i	27.5
CC1CCc2c(sc3ncnc(SCC(=O)c4ccccc4)c23)C1 (centres undefined)	i	i	i	i	i	i
Cc1ccc(C)c(CN2C(=O)CSc3ccc(C(=O)NCCN4CCOCC4)cc32)c1	i	i	i	i	i	i
